In ChEMBL document CHEMBL1140263, “Structure-based design, synthesis, and study of potent inhibitors of beta-ketoacyl-acyl carrier protein synthase III as potential antimicrobial agents” (J Med Chem, 2005):
pIC50: −log10 of the molar value. Values after ≈ are worked out from the molar mass of the structure shown.

Tests used:
[1] = target: T1, Beta-ketoacyl-[acyl-carrier-protein] synthase III (Enterococcus faecalis (strain ATCC 700802 / V583), UniProt Q820T1); assay: Inhibitory concentration against Enterococcus faecalis beta-Ketoacyl-acyl carrier protein synthase III
T1 sequence (Q820T1 whole entry): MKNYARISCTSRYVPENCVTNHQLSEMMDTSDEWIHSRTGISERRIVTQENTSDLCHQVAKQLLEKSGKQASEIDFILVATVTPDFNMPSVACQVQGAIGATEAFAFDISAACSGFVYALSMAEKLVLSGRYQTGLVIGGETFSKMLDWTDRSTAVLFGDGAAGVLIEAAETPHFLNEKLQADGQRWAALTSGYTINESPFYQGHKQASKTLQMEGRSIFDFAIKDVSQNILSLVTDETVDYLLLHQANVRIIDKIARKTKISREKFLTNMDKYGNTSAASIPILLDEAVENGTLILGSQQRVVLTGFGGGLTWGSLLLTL
Summary of the method: (§1)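 Coupled FabD/FabH radiometric assay with His-tagged or tagless FabH expressed in E. coli BL21(DE3). The mix held 100 mM sodium phosphate pH 7.0, 2 mM DTT, 1 mM MgCl₂, 12.5 µM E. coli holo-ACP, 10 nM FabD and 3-5 nM FabH. Malonyl-CoA was added for 1 min, then acetyl-CoA plus [³H]acetyl-CoA, NADH and NADPH for 19 min. TCA-precipitated protein was counted by liquid scintillation; DMSO ≤2% final.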

[2] = target: T2, Beta-ketoacyl-[acyl-carrier-protein] synthase III (Streptococcus pyogenes serotype M3 (strain ATCC BAA-595 / MGAS315), UniProt P0DB00); assay: Inhibitory concentration against Streptococcus pyogenes beta-Ketoacyl-acyl carrier protein synthase III
T2 sequence (P0DB00 whole entry): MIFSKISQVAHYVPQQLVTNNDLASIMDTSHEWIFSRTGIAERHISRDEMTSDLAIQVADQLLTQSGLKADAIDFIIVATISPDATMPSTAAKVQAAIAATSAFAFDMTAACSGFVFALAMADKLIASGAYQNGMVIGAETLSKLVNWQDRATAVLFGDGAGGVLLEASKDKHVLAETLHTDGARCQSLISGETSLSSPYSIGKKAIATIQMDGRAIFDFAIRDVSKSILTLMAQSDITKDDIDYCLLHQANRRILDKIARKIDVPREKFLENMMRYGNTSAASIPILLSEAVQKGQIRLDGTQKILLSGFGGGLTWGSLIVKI
Summary of the method: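 S. pyogenes FabH (10 nM, His-tagged or tagless, expressed in E. coli BL21(DE3)) was run in a coupled assay with 10 nM FabD, 12.5 µM holo-ACP, 100 mM sodium phosphate pH 7.0, 2 mM DTT and 1 mM MgCl₂. Malonyl-CoA was added for 1 min, then [³H]acetyl-CoA/acetyl-CoA with NADH and NADPH for 19 min. The reaction was stopped with cold TCA and the pellet read by scintillation. Inhibitor DMSO ≤2%.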

[3] = target: T3, Beta-ketoacyl-[acyl-carrier-protein] synthase III (Haemophilus influenzae (strain ATCC 51907 / DSM 11121 / KW20 / Rd), UniProt P43711); assay: Inhibitory concentration against Haemophilus influenzae beta-Ketoacyl-acyl carrier protein synthase III; summary of the method: as §1
T3 sequence (P43711 whole entry): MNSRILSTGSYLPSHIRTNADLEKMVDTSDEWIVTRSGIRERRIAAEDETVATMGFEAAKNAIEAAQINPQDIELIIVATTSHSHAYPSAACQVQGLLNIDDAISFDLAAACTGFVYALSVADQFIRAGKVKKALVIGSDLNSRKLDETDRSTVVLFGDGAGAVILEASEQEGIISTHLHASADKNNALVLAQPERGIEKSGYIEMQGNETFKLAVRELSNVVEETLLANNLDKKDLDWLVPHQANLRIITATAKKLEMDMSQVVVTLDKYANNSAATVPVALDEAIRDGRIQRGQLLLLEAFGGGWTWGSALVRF

[4] = target: T4, Beta-ketoacyl-[acyl-carrier-protein] synthase III (Staphylococcus aureus subsp. aureus Mu50, UniProt P68795); assay: Inhibitory concentration against Staphylococcus aureus beta-Ketoacyl-acyl carrier protein synthase III
T4 sequence (P68795 whole entry): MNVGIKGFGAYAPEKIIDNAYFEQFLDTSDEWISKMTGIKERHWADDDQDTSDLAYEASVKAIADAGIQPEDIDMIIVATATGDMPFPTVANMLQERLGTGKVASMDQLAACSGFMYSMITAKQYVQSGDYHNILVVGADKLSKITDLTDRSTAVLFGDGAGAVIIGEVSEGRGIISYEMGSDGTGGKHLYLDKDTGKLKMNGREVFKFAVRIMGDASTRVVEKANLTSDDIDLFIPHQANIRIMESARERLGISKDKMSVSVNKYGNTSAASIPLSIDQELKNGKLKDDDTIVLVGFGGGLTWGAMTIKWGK
Summary of the method: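 Coupled FabD/FabH radiometric assay, 100 µL final, pH 7.0: 100 mM sodium phosphate, 2 mM DTT, 1 mM MgCl2, 12.5 µM E. coli holo-ACP, 10 nM FabD, 20 nM S. aureus FabH (His-tagged or tagless, expressed in E. coli BL21(DE3)). FabD started with malonyl-CoA for 1 min. Acetyl-CoA plus [3H]acetyl-CoA, NADH and NADPH then added; FabH reaction 19 min. Stopped with TCA; pellet counted by liquid scintillation. DMSO ≤2% final.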

Neisseria meningitidis = assay: Minimum inhibitory concentration against Neisseria meningitides MC58 in presence of membrane permeablizing agent polymyxin B; assay type: functional
Streptococcus pneumoniae = assay: Minimum inhibitory concentration against Streptococcus pneumonia ATCC 6301; assay type: functional
Escherichia coli = assay: Minimum inhibitory concentration against Escherichia coli TolC- mutant in presence of membrane permeablizing agent polymyxin B; assay type: functional
[5] = Minimum inhibitory concentration against Enterococcus faecalis VRE 583; assay type: functional, Enterococcus faecalis V583
Staphylococcus aureus = assay: Minimum inhibitory concentration against Staphylococcus aureus MRSA 703; assay type: functional
Streptococcus pyogenes = assay: Minimum inhibitory concentration against Streptococcus pyogenes NZ131; assay type: functional

## O=C(O)c1ccc(-c2ccc(C(=O)Nc3ccccc3C(=O)O)cc2Oc2ccccc2)cc1
[1]
  pIC50: 5.68

## O=C(Nc1sccc1C(=O)O)c1cccc(Oc2ccccc2)c1
[1]
  pIC50: 4.37

## O=C(Nc1ccccc1C(=O)O)c1ccc(-c2ccccc2)c(Oc2ccccc2)c1
[1]
  pIC50: 7.25
[2]
  pIC50: 7.30
[3]
  pIC50: < 4.00
[4]
  pIC50: 5.00
Neisseria meningitidis
  MIC: 1.4 µg/mL
Streptococcus pneumoniae
  MIC: 1.4 µg/mL (≈ 3.42 µM)
Escherichia coli
  MIC: 1.4 µg/mL
[5]
  MIC: 22 µg/mL (≈ 53.7 µM)
Staphylococcus aureus
  MIC: 11.3 µg/mL (≈ 27.6 µM)

## CCN(CC)S(=O)(=O)c1cc(C(=O)Nc2ccccc2C(=O)O)ccc1Br
[1]
  pIC50: 5.80

## O=C(Nc1ncccc1C(=O)O)c1cccc(Oc2ccccc2)c1
[1]
  pIC50: < 3.00

## O=C(O)c1cccc(Oc2cccc(C(=O)Nc3ccccc3C(=O)O)c2)c1
[1]
  pIC50: 5.43

## CCN(CC)S(=O)(=O)c1cc(C(=O)Nc2ccccc2C(=O)O)ccc1OCC1CCCC1
[1]
  pIC50: 5.68

## CCN(CC)S(=O)(=O)c1cc(C(=O)Nc2ccccc2C(=O)O)ccc1-c1ccccc1
[1]
  pIC50: 5.80

## O=C(Nc1ccccc1C(=O)O)c1ccc(-c2ccc(F)c(Cl)c2)c(Oc2ccccc2)c1
[1]
  pIC50: 6.24

## CC1CC(C)CN(c2ccc(C(=O)Nc3ccccc3C(=O)O)cc2Oc2ccccc2)C1 (configuration not stated)
[1]
  pIC50: 6.57
Neisseria meningitidis
  MIC: 2.8 µg/mL
Streptococcus pneumoniae
  MIC: 2.8 µg/mL (≈ 6.3 µM)
Escherichia coli
  MIC: 5.6 µg/mL
[5]
  MIC: 11.3 µg/mL (≈ 25.4 µM)
Streptococcus pyogenes
  MIC: 2.8 µg/mL (≈ 6.3 µM)
Staphylococcus aureus
  MIC: 5.6 µg/mL (≈ 12.6 µM)

## O=C(Nc1ccccc1C(=O)O)c1ccc(-c2cn[nH]c2)c(Oc2ccccc2)c1
[1]
  pIC50: 4.66

## CCOc1ccc(-c2ccc(C(=O)Nc3ccccc3C(=O)O)cc2Oc2ccccc2)cc1
[1]
  pIC50: 6.66

## Cc1ccc(-c2ccc(C(=O)Nc3ccccc3C(=O)O)cc2Oc2ccccc2)cc1
[1]
  pIC50: 6.80

## Cc1cc(-c2ccc(C(=O)Nc3ccccc3C(=O)O)cc2Oc2ccccc2)ccc1Cl
[1]
  pIC50: 6.60
Neisseria meningitidis
  MIC: 0.7 µg/mL
Streptococcus pneumoniae
  MIC: 2.8 µg/mL (≈ 6.11 µM)
Escherichia coli
  MIC: 0.7 µg/mL
[5]
  MIC: 5.6 µg/mL (≈ 12.2 µM)
Streptococcus pyogenes
  MIC: 1.4 µg/mL (≈ 3.06 µM)
Staphylococcus aureus
  MIC: 5.6 µg/mL (≈ 12.2 µM)

## O=C(Nc1cccc(O)c1C(=O)O)c1cccc(Oc2ccccc2)c1
[1]
  pIC50: 6.39

## CCN(CC)S(=O)(=O)c1cc(C(=O)Nc2ccccc2C(=O)O)cc(C)c1Br
[1]
  pIC50: 3.80

## O=C(Nc1ccccc1C(=O)O)c1ccc(-c2ccc(F)c(F)c2)c(Oc2ccccc2)c1
[1]
  pIC50: 6.48

## O=C(O)c1ccc(Oc2cccc(C(=O)Nc3ccccc3C(=O)O)c2)cc1
[1]
  pIC50: 5.36

## CCN(CC)S(=O)(=O)c1cc(C(=O)Nc2ccccc2C(=O)O)ccc1Oc1ccccc1
[1]
  pIC50: 5.21

## O=C(Nc1ccccc1C(=O)O)c1ccc(N2CCNCC2)c(Oc2ccccc2)c1
[1]
  pIC50: 3.73

## CCN(CC)S(=O)(=O)c1cc(C(=O)Nc2ccccc2C(=O)O)ccc1N1CCCCC1
[1]
  pIC50: 5.66

## O=C(Nc1ccccc1C(=O)O)c1cccc(Oc2ccccc2)c1
[1]
  pIC50: 5.57

## CC(C)c1cccc(-c2ccc(C(=O)Nc3ccccc3C(=O)O)cc2Oc2ccccc2)c1
[1]
  pIC50: 6.10
Neisseria meningitidis
  MIC: 1.4 µg/mL
Streptococcus pneumoniae
  MIC: 1.4 µg/mL (≈ 3.1 µM)
Escherichia coli
  MIC: 2.8 µg/mL
[5]
  MIC: 5.6 µg/mL (≈ 12.4 µM)
Streptococcus pyogenes
  MIC: 2.8 µg/mL (≈ 6.2 µM)
Staphylococcus aureus
  MIC: 5.6 µg/mL (≈ 12.4 µM)

## CN1CCN(c2ccc(C(=O)Nc3ccccc3C(=O)O)cc2Oc2ccccc2)CC1
[1]
  pIC50: 4.60

## O=C(Nc1ccccc1C(=O)O)c1ccc(-c2ccc(C(F)(F)F)cc2)c(Oc2ccccc2)c1
[1]
  pIC50: 7.02
Neisseria meningitidis
  MIC: 1.4 µg/mL
Streptococcus pneumoniae
  MIC: 0.7 µg/mL (≈ 1.47 µM)
Escherichia coli
  MIC: 0.7 µg/mL
[5]
  MIC: 5.6 µg/mL (≈ 11.7 µM)
Streptococcus pyogenes
  MIC: 2.8 µg/mL (≈ 5.86 µM)
Staphylococcus aureus
  MIC: 5.6 µg/mL (≈ 11.7 µM)

## O=C(Nc1ccccc1C(=O)O)c1ccc(F)c(Oc2ccccc2)c1
[1]
  pIC50: 5.42

## O=C(Nc1ccccc1C(=O)O)c1ccc(N2CCSCC2)c(Oc2ccccc2)c1
[1]
  pIC50: 5.92

## O=C(Nc1ccccc1C(=O)O)c1ccc(N2CCCCC2)c(Oc2ccccc2)c1
[1]
  pIC50: 6.54

## O=C(Nc1ccsc1C(=O)O)c1cccc(Oc2ccccc2)c1
[1]
  pIC50: 5.00

## O=C(Nc1ccccc1C(=O)O)c1ccc(N2CCOCC2)c(Oc2ccccc2)c1
[1]
  pIC50: 5.49

## CCN(CC)S(=O)(=O)c1cc(C(=O)Nc2ccccc2C(=O)O)ccc1OC
[1]
  pIC50: 4.94

## O=C(Nc1cccc(F)c1C(=O)O)c1cccc(Oc2ccccc2)c1
[1]
  pIC50: 5.22

## CC1CN(c2ccc(C(=O)Nc3ccccc3C(=O)O)cc2Oc2ccccc2)CC(C)N1 (configuration not stated)
[1]
  pIC50: 4.42

## CCN(CC)S(=O)(=O)c1cc(C(=O)Nc2ccccc2C(=O)O)ccc1F
[1]
  pIC50: 5.08

## O=C(Nc1cccnc1C(=O)O)c1cccc(Oc2ccccc2)c1
[1]
  pIC50: 3.54

## O=C(Nc1ccccc1C(=O)O)c1ccc(-c2cccnc2)c(Oc2ccccc2)c1
[1]
  pIC50: 6.96

## O=C(Nc1ccccc1C(=O)O)c1cccc(Oc2ccc(F)cc2)c1
[1]
  pIC50: 5.30

## O=C(Nc1ccccc1C(=O)O)c1cccc(Oc2ccncc2)c1
[1]
  pIC50: 5.00

## O=C(Nc1ccccc1C(=O)O)c1ccc(-c2ccc(F)cc2F)c(Oc2ccccc2)c1
[1]
  pIC50: 6.80
Neisseria meningitidis
  MIC: 0.36 µg/mL
Streptococcus pneumoniae
  MIC: 2.8 µg/mL (≈ 6.29 µM)
Escherichia coli
  MIC: 0.7 µg/mL
[5]
  MIC: 11.3 µg/mL (≈ 25.4 µM)
Streptococcus pyogenes
  MIC: 2.8 µg/mL (≈ 6.29 µM)
Staphylococcus aureus
  MIC: 5.6 µg/mL (≈ 12.6 µM)

## O=C(Nc1ccccc1C(=O)O)c1ccc(-c2ccc(O)cc2)c(Oc2ccccc2)c1
[1]
  pIC50: 6.39

## Cc1cc(-c2ccc(C(=O)Nc3ccccc3C(=O)O)cc2Oc2ccccc2)ccc1F
[1]
  pIC50: 6.62
Neisseria meningitidis
  MIC: 0.7 µg/mL
Streptococcus pneumoniae
  MIC: 0.7 µg/mL (≈ 1.59 µM)
Escherichia coli
  MIC: 0.7 µg/mL
[5]
  MIC: 2.8 µg/mL (≈ 6.34 µM)
Streptococcus pyogenes
  MIC: 2.8 µg/mL (≈ 6.34 µM)
Staphylococcus aureus
  MIC: 5.6 µg/mL (≈ 12.7 µM)

## O=C(Nc1ccccc1C(=O)O)c1ccc(-c2cccc(OC(F)(F)F)c2)c(Oc2ccccc2)c1
[1]
  pIC50: 6.33

## O=C(Nc1ccccc1C(=O)O)c1ccc(Br)c(Oc2ccccc2)c1
[1]
  pIC50: 5.96
